Values after ≈ are worked out from the molar mass of the structure shown.
Assays:
[1] = test system: Trichophyton mentagrophytes; assay: Antifungal activity against Trichophyton mentagrophytes after 48 hrs by broth microdilution method; type: functional
Method in brief: (§1)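 NCCLS broth microdilution in RPMI 1640 buffered with MOPS; starting inoculum 1–5 × 10^3 CFU/mL; plates incubated at 35 °C; MIC read after 48 h.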

Sporothrix schenckii = assay: Antifungal activity against Sporothrix schenckii after 48 hrs by broth microdilution method; type: functional; method in brief: as §1
Candida parapsilosis = assay: Antifungal activity against Candida parapsilosis ATCC 22019 after 48 hrs by broth microdilution method; type: functional; details: Lodderomyces parapsilosis, ATCC 22019, 48 h; method in brief: as §1
Candida albicans = assay: Antifungal activity against Candida albicans after 48 hrs by broth microdilution method; type: functional; method in brief: as §1
[2] = Spermicidal activity in human sperms assessed as motility measured within 30 secs by phase contrast microscopy; type: functional, Sperm
Method in brief: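 Liquefied human semen (0.05 mL) was added to 0.25 mL test solution and vortexed 10 s at low speed. Motile sperm were scored visually under phase contrast in five fields within 30 s; assays in triplicate; MEC = minimum effective concentration.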

Trichomonas vaginalis [3] = assay: Antitrichomonas activity against metronidazole-resistant trophozoite stage of Trichomonas vaginalis ATCC 50143 assessed as cell viability under anaerobic condition after 48 hrs by trypan blue exclusion assay; type: functional; details: ATCC 50143, 48 h
Method in brief: (§2)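 Log-phase T. vaginalis grown in TYM with 10% FCS, vitamin mix and penicillin/streptomycin at 37 °C. Compounds were made as 100 µg/mL DMSO stocks and serially diluted in TYM down to 0.1 µg/mL; DMSO/TYM served as vehicle. Parasites were incubated anaerobically at 37 °C, and viability was checked by trypan blue exclusion from 3 to 48 h. MIC = lowest concentration killing all cells by 48 h; each test was repeated three times.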

Cryptococcus neoformans = assay: Antifungal activity against Cryptococcus neoformans after 48 hrs by broth microdilution method; type: functional; method in brief: as §1
Trichomonas vaginalis [4] = assay: Antitrichomonas activity against trophozoite stage of Trichomonas vaginalis clinical isolate assessed as cell viability under anaerobic condition after 48 hrs by trypan blue exclusion assay; type: functional; method in brief: as §2

Row | SMILES | MIC [1] [µM] | MIC (Sporothrix schenckii) [µM] | MIC (Candida parapsilosis) [µM] | MIC (Candida albicans) [µM] | MEC [2] [%] | MIC (Trichomonas vaginalis [3]) [µM] | MIC (Cryptococcus neoformans) [µM] | MIC (Trichomonas vaginalis [4]) [µM]
1 | S=C(SCCN1CCCCC1)N1CCN(C(=S)SSC(=S)N2CCN(C(=S)SCCN3CCCCC3)CC2)CC1 | > 71.7 | > 71.7 | > 71.7 | > 71.7 | 0.5 | > 143 | > 71.7 | > 143
2 | CCCCCCSC(=S)N1CCN(C(=S)SSC(=S)N2CCN(C(=S)SCCCCCC)CC2)CC1 | > 77.7 | 77.7 (≈ 50 µg/mL) | 77.7 (≈ 50 µg/mL) | 77.7 (≈ 50 µg/mL) | 1 | > 155 | 38.8 (≈ 25 µg/mL) | > 155
3 | CCCCCCSC(=S)N1CCN(CCCC#N)CC1 | – | – | – | – | >1 | – | – | –
4 | CN1CCN(C(=S)SCSC(=S)N2CCN(C)CC2)CC1 | – | – | – | – | 0.5 | – | – | –
5 | O=C(c1ccccc1)N1CCN(C(=S)SSC(=S)N2CCN(C(=O)c3ccccc3)CC2)CC1 | > 94.1 | > 94.1 | > 94.1 | 94.1 (≈ 49.9 µg/mL) | 0.5 | > 188 | > 94.1 | > 188
6 | CCCCCCSC(=S)N1CCN(CCCC)CC1 | – | – | – | – | >1 | – | – | –
7 | CN1CCN(C(=S)SCCSC(=S)N2CCN(C)CC2)CC1 | – | – | – | – | 0.5 | – | – | –
8 | S=C(SSC(=S)N1CCN(C23CC4CC(CC(C4)C2)C3)CC1)N1CCN(C23CC4CC(CC(C4)C2)C3)CC1 | 84.6 (≈ 50 µg/mL) | 84.6 (≈ 50 µg/mL) | 84.6 (≈ 50 µg/mL) | 84.6 (≈ 50 µg/mL) | 1 | > 169 | 84.6 (≈ 50 µg/mL) | > 169
9 | N#CCCCN1CCN(C(=S)SCCSC(=S)N2CCN(CCCC#N)CC2)CC1 | – | – | – | – | 0.5 | – | – | –
10 | S=C(SSC(=S)N1CCCCC1)N1CCCCC1 [BIS(PIPERIDINYLTHIOCARBONYL)DISULFIDE] | 19.4 (≈ 6.22 µg/mL) | 38.9 (≈ 12.5 µg/mL) | 38.9 (≈ 12.5 µg/mL) | 9.7 (≈ 3.11 µg/mL) | 1 | 155 (≈ 49.7 µg/mL) | 2.4 (≈ 0.769 µg/mL) | 155 (≈ 49.7 µg/mL)
11 | S=C(SSC(=S)N1CCN(c2ncccn2)CC1)N1CCN(c2ncccn2)CC1 | 104 (≈ 49.8 µg/mL) | 104 (≈ 49.8 µg/mL) | > 104 | > 104 | 1 | > 208 | 104 (≈ 49.8 µg/mL) | 104 (≈ 49.8 µg/mL)
12 | OC(Cn1cncn1)(Cn1cncn1)c1ccc(F)cc1F [FLUCONAZOLE] | 0.39 (≈ 0.119 µg/mL) | 0.39 (≈ 0.119 µg/mL) | 0.39 (≈ 0.119 µg/mL) | 0.39 (≈ 0.119 µg/mL) | – | – | 0.19 (≈ 0.0582 µg/mL) | –
13 | C=CCN1CCN(C(=S)SCCCSC(=S)N2CCN(CC=C)CC2)CC1 | – | – | – | – | 0.5 | – | – | –
14 | CN1CCN(C(=S)SCCCSC(=S)N2CCN(C)CC2)CC1 | – | – | – | – | 0.5 | – | – | –
15 | CCCCCCCCN1CCN(C(=S)SSC(=S)N2CCN(CCCCCCCC)CC2)CC1 | 91.4 (≈ 50 µg/mL) | 91.4 (≈ 50 µg/mL) | 91.4 (≈ 50 µg/mL) | 91.4 (≈ 50 µg/mL) | 0.1 | 182 (≈ 99.6 µg/mL) | 91.4 (≈ 50 µg/mL) | 182 (≈ 99.6 µg/mL)
16 | C=CCN1CCN(C(=S)SCSC(=S)N2CCN(CC=C)CC2)CC1 | – | – | – | – | 1 | – | – | –
17 | CC(C)COC(=O)N1CCN(C(=S)SSC(=S)N2CCN(C(=O)OCC(C)C)CC2)CC1 | 95.6 (≈ 50 µg/mL) | > 95.6 | > 95.6 | 95.6 (≈ 50 µg/mL) | >1 | > 191 | > 95.6 | > 191
18 | CS(=O)(=O)N1CCN(C(=S)SSC(=S)N2CCN(S(C)(=O)=O)CC2)CC1 | 52.1 (≈ 24.9 µg/mL) | > 104 | > 104 | 104 (≈ 49.8 µg/mL) | 1 | > 208 | > 104 | > 208
19 | N#CCCCN1CCN(C(=S)SCSC(=S)N2CCN(CCCC#N)CC2)CC1 | – | – | – | – | 0.5 | – | – | –

Row | SMILES | MIC [1] [µM] | MIC (Sporothrix schenckii) [µM] | MIC (Candida parapsilosis) [µM] | MIC (Candida albicans) [µM] | MEC [2] [%] | MIC (Trichomonas vaginalis [3]) [µM] | MIC (Cryptococcus neoformans) [µM] | MIC (Trichomonas vaginalis [4]) [µM]
20 | CCCCCCCCCCSC(=S)N1CCN(C(=S)SSC(=S)N2CCN(C(=S)SCCCCCCCCCC)CC2)CC1 | > 66.2 | 66.2 (≈ 50 µg/mL) | 66.2 (≈ 50 µg/mL) | 66.2 (≈ 50 µg/mL) | 1 | > 132 | 33.1 (≈ 25 µg/mL) | > 132
21 | S=C(SSC(=S)N1CCN(c2ccccn2)CC1)N1CCN(c2ccccn2)CC1 | 52.4 (≈ 25 µg/mL) | 104 (≈ 49.6 µg/mL) | > 104 | > 104 | 1 | > 209 | 104 (≈ 49.6 µg/mL) | > 209
22 | S=C(SCCN1CCOCC1)N1CCN(C(=S)SSC(=S)N2CCN(C(=S)SCCN3CCOCC3)CC2)CC1 | > 71.3 | > 71.3 | > 71.3 | > 71.3 | 0.5 | > 142 | > 71.3 | > 142
23 | CCCCCCCCSC(=S)N1CCN(C(=S)SSC(=S)N2CCN(C(=S)SCCCCCCCC)CC2)CC1 | > 71.5 | 35.7 (≈ 25 µg/mL) | > 71.5 | 35.7 (≈ 25 µg/mL) | 1 | > 143 | 35.7 (≈ 25 µg/mL) | 89.4 (≈ 62.5 µg/mL)
24 | CCCCCCCSC(=S)N1CCN(C(=S)SSC(=S)N2CCN(C(=S)SCCCCCCC)CC2)CC1 | > 74.5 | 74.5 (≈ 50 µg/mL) | 74.5 (≈ 50 µg/mL) | > 74.5 | >1 | > 149 | 74.5 (≈ 50 µg/mL) | > 149
25 | Cc1ccc(S(=O)(=O)N2CCN(C(=S)SSC(=S)N3CCN(S(=O)(=O)c4ccc(C)cc4)CC3)CC2)cc1 | 76.5 (≈ 48.3 µg/mL) | 76.5 (≈ 48.3 µg/mL) | > 76.5 | > 76.5 | >1 | > 153 | > 76.5 | > 153
26 | N#CCCCN1CCN(C(=S)SCCCSC(=S)N2CCN(CCCC#N)CC2)CC1 | – | – | – | – | 0.5 | – | – | –
27 | CCCCN1CCN(C(=S)SCCCSC(=S)N2CCN(CCCC)CC2)CC1 | – | – | – | – | 0.5 | – | – | –
28 | C=CCN1CCN(C(=S)SCCSC(=S)N2CCN(CC=C)CC2)CC1 | – | – | – | – | 0.5 | – | – | –
29 | CCCCN1CCN(C(=S)SCCSC(=S)N2CCN(CCCC)CC2)CC1 | – | – | – | – | 0.5 | – | – | –
30 | S=C(SSC(=S)N(C1CCCCC1)C1CCCCC1)N(C1CCCCC1)C1CCCCC1 | 97.4 (≈ 50 µg/mL) | 97.4 (≈ 50 µg/mL) | > 97.4 | 48.7 (≈ 25 µg/mL) | >1 | > 194 | 24.3 (≈ 12.5 µg/mL) | > 194
31 | C=CCN1CCN(C(=S)SCCC)CC1 | – | – | – | – | >1 | – | – | –
32 | CCCSC(=S)N1CCN(CCCC#N)CC1 | – | – | – | – | >1 | – | – | –
33 | O=[N+]([O-])c1ccc(N2CCN(C(=S)SSC(=S)N3CCN(c4ccc([N+](=O)[O-])cc4C(F)(F)F)CC3)CC2)c(C(F)(F)F)c1 | 71.3 (≈ 50 µg/mL) | > 71.3 | > 71.3 | 35.6 (≈ 24.9 µg/mL) | 0.1 | > 142 | > 71.3 | > 142
34 | Fc1ccc(N2CCN(C(=S)SSC(=S)N3CCN(c4ccc(F)cc4)CC3)CC2)cc1 | 97.8 (≈ 49.9 µg/mL) | 97.8 (≈ 49.9 µg/mL) | > 97.8 | 97.8 (≈ 49.9 µg/mL) | >1 | > 195 | > 97.8 | > 195
35 | CCCCN1CCN(C(=S)SCCC)CC1 | – | – | – | – | >1 | – | – | –
36 | C=CCN1CCN(C(=S)SCCCCCC)CC1 | – | – | – | – | >1 | – | – | –
37 | CCCCN1CCN(C(=S)SCSC(=S)N2CCN(CCCC)CC2)CC1 | – | – | – | – | 0.5 | – | – | –

— ChEMBL document CHEMBL3792366, “Role of disulfide linkage in action of bis(dialkylaminethiocarbonyl)disulfides as potent double-Edged microbicidal spermicide: Design, synthesis and biology” (Eur J Med Chem, 2016)
